The source made the active and inactive calls. The calls are words filed in the database; no cut-off is given here.
Experiments:
[1] = target: T1, Mitogen-activated protein kinase kinase kinase 7 (Homo sapiens) (UniProt O43318); assay: Inhibition of TAK1 Lys2 labeling site in human A-375 cells at 0.5 uM by KiNativ Profiling analysis relative to control; assay type: cell-based
T1 sequence (whole entry): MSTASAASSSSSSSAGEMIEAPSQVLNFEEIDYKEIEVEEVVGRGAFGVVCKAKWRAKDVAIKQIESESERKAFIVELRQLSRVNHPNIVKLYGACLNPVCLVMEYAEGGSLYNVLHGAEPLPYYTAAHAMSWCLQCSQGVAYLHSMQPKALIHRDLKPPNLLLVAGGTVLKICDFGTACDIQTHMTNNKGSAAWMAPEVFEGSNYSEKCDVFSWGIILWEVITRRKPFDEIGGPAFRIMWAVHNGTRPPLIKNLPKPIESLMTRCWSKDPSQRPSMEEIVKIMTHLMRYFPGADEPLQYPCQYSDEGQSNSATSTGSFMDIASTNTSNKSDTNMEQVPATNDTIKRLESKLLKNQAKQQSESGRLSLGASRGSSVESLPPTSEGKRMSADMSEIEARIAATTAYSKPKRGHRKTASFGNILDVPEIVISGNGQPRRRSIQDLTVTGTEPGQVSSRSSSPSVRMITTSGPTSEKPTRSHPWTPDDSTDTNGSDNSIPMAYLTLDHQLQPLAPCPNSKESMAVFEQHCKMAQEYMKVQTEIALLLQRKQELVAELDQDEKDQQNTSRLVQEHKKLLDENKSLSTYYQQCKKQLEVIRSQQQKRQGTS

[2] = target: T2, Mitogen-activated protein kinase kinase kinase kinase 2 (Homo sapiens) (UniProt Q12851); assay: Inhibition of MAP4K2 Lys1 labeling site in human A-375 cells at 0.5 uM by KiNativ Profiling analysis relative to control; assay type: cell-based
T2 sequence (whole entry): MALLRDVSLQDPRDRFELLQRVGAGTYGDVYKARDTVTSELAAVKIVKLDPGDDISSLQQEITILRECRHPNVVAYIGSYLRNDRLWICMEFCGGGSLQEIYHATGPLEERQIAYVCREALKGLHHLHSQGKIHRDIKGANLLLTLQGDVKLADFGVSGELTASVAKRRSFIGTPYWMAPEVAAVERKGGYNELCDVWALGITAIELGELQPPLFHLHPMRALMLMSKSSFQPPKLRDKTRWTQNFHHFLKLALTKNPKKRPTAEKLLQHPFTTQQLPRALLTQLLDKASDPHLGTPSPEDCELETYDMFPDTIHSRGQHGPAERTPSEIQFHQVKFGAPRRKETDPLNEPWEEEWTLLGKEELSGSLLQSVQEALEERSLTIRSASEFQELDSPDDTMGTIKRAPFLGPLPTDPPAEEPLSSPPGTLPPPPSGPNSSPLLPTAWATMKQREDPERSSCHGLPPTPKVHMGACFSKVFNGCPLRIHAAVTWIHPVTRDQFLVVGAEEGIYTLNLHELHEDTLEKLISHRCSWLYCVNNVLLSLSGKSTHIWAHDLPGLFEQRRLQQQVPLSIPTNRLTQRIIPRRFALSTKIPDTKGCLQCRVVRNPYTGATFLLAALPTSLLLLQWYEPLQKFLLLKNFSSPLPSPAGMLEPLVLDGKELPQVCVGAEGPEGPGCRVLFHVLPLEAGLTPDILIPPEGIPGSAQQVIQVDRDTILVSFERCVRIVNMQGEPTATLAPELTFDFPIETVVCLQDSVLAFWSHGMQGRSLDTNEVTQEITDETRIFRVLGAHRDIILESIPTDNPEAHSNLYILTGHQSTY

[3] = target: T3, Mitogen-activated protein kinase kinase kinase kinase 2 (Homo sapiens, UniProt Q12851); assay: Inhibition of MAP4K2 (unknown origin) Lys1 labeling site by KiNativ Profiling analysis
T3 sequence (Q12851 whole entry): T2 sequence (whole entry)

MEF [4] = assay: Inhibition of TGF-beta induced SMAD2 phosphorylation level in TAK1 deficient mouse MEF cells at upto 500 nM incubated for 1 hr followed by TGF-beta stimulation by Western blot analysis; assay type: functional, cell-based
Procedure, shortened: (§1)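 In serum-starved WT and TAK1–/– MEFs (0.1% FBS, 16 h), inhibitor was added 1 h before TGFβ (50 pM, 45 min). Cleared lysates were immunoblotted for phospho-SMAD2 and phospho-p38.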

MEF [5] = assay: Inhibition of TGF-beta induced p38 MAPK phosphorylation level in TAK1 deficient mouse MEF cells incubated for 1 hr followed by TGF-beta stimulation by Western blot analysis; assay type: functional, cell-based; settings: dose <= 500.0 nM; procedure, shortened: as §1
[6] = target: T4, Mitogen-activated protein kinase kinase kinase 7 (Homo sapiens, UniProt O43318); assay: Inhibition of TAK1 (unknown origin) Lys2 labeling site by KiNativ Profiling analysis
T4 sequence (O43318 whole entry): T1 sequence (whole entry)

MEF [7] = assay: Inhibition of IL-1 induced p38 MAPK phosphorylation level in TAK1 deficient mouse MEF cells incubated for 1 hr followed by IL-1 stimulation by Western blot analysis; assay type: functional, cell-based; settings: dose <= 500.0 nM
Procedure, shortened: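 WT and TAK1-null MEFs were grown in DMEM with 10% FBS and held in 0.1% FBS for 16 h. Compound was added 1 h before mouse IL-1α (5 ng/mL, 10 min). Cells were lysed in ice-cold buffer and extracts cleared at 16000g. Phospho-p38 was detected by Western blot.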

[8] = target: Serine/threonine-protein kinase Nek7 (Homo sapiens) (UniProt Q8TDX7); assay: Inhibition of NEK7 ACT labeling site in human A-375 cells at 0.05 uM by KiNativ Profiling analysis relative to control; assay type: cell-based
Sequence of Serine/threonine-protein kinase Nek7 (Homo sapiens) (Q8TDX7 whole entry, looked up): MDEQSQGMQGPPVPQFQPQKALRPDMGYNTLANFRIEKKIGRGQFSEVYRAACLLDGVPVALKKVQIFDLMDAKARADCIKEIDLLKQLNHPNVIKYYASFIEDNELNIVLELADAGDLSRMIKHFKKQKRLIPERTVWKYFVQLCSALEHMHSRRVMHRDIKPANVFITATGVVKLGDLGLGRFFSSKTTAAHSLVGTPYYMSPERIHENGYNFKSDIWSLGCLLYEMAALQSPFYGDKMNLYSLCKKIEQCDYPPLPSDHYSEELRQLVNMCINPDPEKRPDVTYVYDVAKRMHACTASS

[9] = target: Dual specificity mitogen-activated protein kinase kinase 1 (Homo sapiens) (UniProt Q02750); assay: Inhibition of MAP2K1 Lys2 labeling site harbouring DVKPSNILVNSR in human A-375 cells at 0.5 uM by KiNativ Profiling analysis relative to control; assay type: cell-based
Sequence of Dual specificity mitogen-activated protein kinase kinase 1 (Homo sapiens) (Q02750 whole entry): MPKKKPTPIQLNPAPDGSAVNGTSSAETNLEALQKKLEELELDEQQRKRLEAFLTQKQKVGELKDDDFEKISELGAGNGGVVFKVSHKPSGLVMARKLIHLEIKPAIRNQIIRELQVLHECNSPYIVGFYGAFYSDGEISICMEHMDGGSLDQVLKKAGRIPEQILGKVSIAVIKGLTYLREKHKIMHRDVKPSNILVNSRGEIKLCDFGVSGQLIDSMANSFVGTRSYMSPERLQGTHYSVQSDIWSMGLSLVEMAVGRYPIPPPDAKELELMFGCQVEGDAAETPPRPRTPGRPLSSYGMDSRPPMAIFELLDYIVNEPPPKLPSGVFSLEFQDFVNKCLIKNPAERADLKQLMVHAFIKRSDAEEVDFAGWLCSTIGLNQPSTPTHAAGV

`CNc1cc(Oc2cc(C(=O)Nc3cc(-n4cnc(C)c4)cc(C(F)(F)F)c3)ccc2C)ncn1` showed an inhibition [1] of 29.3%, an inhibition [2] of 79.7% and an IC50 [3] of 129 nM. For the same molecule, the inhibition (MEF [4]) was “inactive”, the inhibition (MEF [5]) was “Dose-Dependent Effect” and the IC50 [6] was > 1110 nM. The inhibition (MEF [7]) was “Dose-Dependent Effect”.
Work on `CNc1cc(Oc2cc(C(=O)Nc3cc(N4CCN(C)CC4)cc(C(F)(F)F)c3)ccc2C)ncn1` yielded an inhibition [1] of 7%, an inhibition [2] of 85.3% and an IC50 [3] of 37.2 nM. The inhibition (MEF [4]) was “inactive”, the inhibition (MEF [5]) was “Dose-Dependent Effect” and the IC50 [6] was 2700 nM. For the same molecule, the inhibition (MEF [7]) was “Dose-Dependent Effect”.
In the case of `CCN1CCN(Cc2ccc(NC(=O)c3ccc(C)c(Oc4ccnc5[nH]ccc45)c3)cc2C(F)(F)F)CC1`, the inhibition [1] is reported as 97.1%, the inhibition [2] is reported as > 99.5% and the inhibition [8] is reported as 14.2%. The inhibition [9] was -3.9%, the inhibition (MEF [4]) was “Active” and the inhibition (MEF [5]) was “Dose-Dependent Effect”. The IC50 [6] was 149 nM and the inhibition (MEF [7]) was “Dose-Dependent Effect”.
For `CCN1CCN(Cc2ccc(NC(=O)c3ccc(C)c(/C=C/c4cnc5[nH]ccc5c4OC)c3)cc2C(F)(F)F)CC1`, the inhibition [8] was 6.8%, the inhibition [9] was 1.8% and the IC50 [3] was 98 nM. For the same molecule, the IC50 [6] was 41 nM.
